Source: PubChem BioAssay AID2520 (Sanford-Burnham Center for Chemical Genomics, 2010)
Out of some 330,000 compounds screened, about 350 (0.11%) were called active. The sample holds actives, similar compounds and a random draw of the others, so the mix is not that of the screen. A number with no mark means an inactive call.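 How the source made its calls: active means activation more than six SD over the plate average, tested at 20 µM; inactive means the rest.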

molecular target: Apelin receptor (Homo sapiens) (UniProt P35414); test: APJ activation via beta-arrestin recruitment – CHO-K1 cells, PathHunter beta-arrestin, luminescence, primary screen (AID 2520); settings: at 20 µM, hits give high values, 0% DMSO wells, 100% apelin;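 further: 0% = DMSO alone and 100% = apelin-13 at 10 nM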
Outline: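 Test system: CHO-K1 APJ beta-arrestin complementation cell line | Compound: Single test compound dose, 20 µM final, 1% DMSO | Incubation: Compound 90 min 25 °C, reagent 1 h | Measured by: beta-gal luminescence | Read-out basis: APJ–arrestin association signal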

Sequence of Apelin receptor (Homo sapiens) (P35414 whole entry, looked up): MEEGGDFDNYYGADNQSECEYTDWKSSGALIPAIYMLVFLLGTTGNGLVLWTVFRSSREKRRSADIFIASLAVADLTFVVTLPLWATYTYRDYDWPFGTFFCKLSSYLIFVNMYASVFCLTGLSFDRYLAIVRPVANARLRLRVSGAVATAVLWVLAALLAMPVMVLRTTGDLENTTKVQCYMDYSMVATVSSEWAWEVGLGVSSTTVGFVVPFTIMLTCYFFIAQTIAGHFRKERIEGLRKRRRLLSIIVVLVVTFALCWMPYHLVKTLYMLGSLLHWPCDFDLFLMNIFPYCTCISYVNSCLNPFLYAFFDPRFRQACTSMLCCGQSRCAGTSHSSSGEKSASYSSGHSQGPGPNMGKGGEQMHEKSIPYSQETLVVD

Compound | activation
Cn1ccnc1-c1nnn(-c2ccc(F)cc2)n1 | -4.89%
Cc1cc(C(=O)OCC(=O)N2C(C)CCCC2C)c2ccccc2n1 (stereo unspecified) | -2.15%
COc1ccc(C(=O)ON=C2c3ccccc3-c3ccccc32)cc1OC | -1.57%
CCCCC(=O)Nc1cc(C)c2c(=O)oc3ccccc3c2n1 | 7.83%
CCOc1cc2[nH]c(=S)n(CCCN3CCCC3=O)c(=O)c2cc1OCC | 23.3% (active)
Cc1ccc(O/C=C2\OC(=O)c3ccccc32)cc1 | -1.88%
COCn1c(C(O)c2ccccc2)cc2ccccc21 (stereo unspecified) | -2.04%
CC(NC(=O)c1ccc(Cl)cc1)C(=O)N1CCCCC1 (stereo unspecified) | 0.246%
Cc1nnc(SCC(=O)NC(=O)NC2CCCC2)n1N | -4.56%
CC(=O)Nc1ccc(NC(=O)C(C)n2c3ccccc3c3nc(=O)cc(C)n32)cc1 (stereo unspecified) | -3.18%
Cc1ccc(N(C(=O)Cc2cccs2)C2C=CS(=O)(=O)C2)cc1Cl (stereo unspecified) | -2.42%
CC(=O)N1CCCc2cc(S(=O)(=O)N3CCCC(C(=O)N4CCN(c5cccc(Cl)c5)CC4)C3)ccc21 (stereo unspecified) | 19.6% (active)
Cc1ccc(C(=O)O)cc1-c1ccc(/C=C2\SC(=O)N(CC(=O)Nc3ccc4c(c3)OCO4)C2=O)o1 | 0.103%
Brc1ccc(CN2CC[C@H]3C=CCc4cccc(c43)C2)cc1 | -1.27%
Cc1c(Cl)c([N+](=O)[O-])nn1Cc1ccc(C(=O)N/N=C\c2cc(Cl)ccc2O)o1 | 1.67%
Cc1cc(C(=O)NCCc2ccc(Cl)cc2)c(C)o1 | 7.66%
COCCCNC(=S)N(CCN(C)C)Cc1cc2cc3c(cc2[nH]c1=O)OCCO3 | -4.21%
CC(C)(C)Nc1c(N)c(=O)oc2ccccc12 | -1.36%
CC(C)=CCCC(C)CN1CCC(n2nccc2NC(=O)c2ccccc2)CC1 (stereo unspecified) | 1.47%
CN(C)/C=C(\C#N)C(=O)c1cccnc1Oc1cccc(F)c1 | -4.09%
Cc1ccnc(SCCn2c(N(C)Cc3ccccc3)nc3c2c(=O)n(C)c(=O)n3C)n1 | -0.694%
COCCn1nnnc1CN1CCC(NC(=O)Nc2cccc(OC)c2)CC1 | -0.645%
O=C1C=CC(=O)N1c1ccc(N2CCCCC2)cc1 | -5.18%

Compound | activation
O=C1NC(c2ccccc2)=NC1(Nc1ccccn1)C(F)(F)F (stereo unspecified) | 1.8%
COc1cccc2c(O)cc(=O)n(C)c12 | -2.86%
COc1ccc(S(=O)(=O)Nc2ccc(F)cc2)c(C)c1C | -0.449%
O=C(NCCc1ccc(Cl)cc1)C1CCCN1C(=O)NCc1ccccc1 (stereo unspecified) | 0.456%
CCc1nn(-c2cc(Oc3cccc4ccccc34)nc(-c3ccccc3)n2)c(N)c1C#N | -3.92%
Cn1c(=O)cc(OCCCC(=O)N2CCN(c3ccccn3)CC2)c2ccccc21 | -3.56%
COC(=O)Cc1cnc(NC(=O)CSc2nc(C(C)C)cc(=O)[nH]2)s1 | -1.9%
Cc1nn(CC(=O)NC2CCCCC2)c(=O)c2cccn12 | -3.35%
Cc1n[nH]c(=O)n1-c1ccc(Oc2ccccc2)cc1 | -4.14%
CCn1c(-c2cccnc2Cl)nc2cc(C)c(C)cc21 | -1.12%
COc1ccc(C)cc1NC(=O)c1cc(-c2ccccc2)nc2c1cnn2C(C)C | -4.65%
C=CCOc1ccccc1NC(=O)CN1C(=O)CNC1=O | -2.49%
COc1ccc(C)cc1NC(=O)CSc1nnc2ccc(-c3ccccn3)nn12 | 1.64%
CCOc1ccc(CN2CCN(Cc3ccon3)CC2CCO)cc1 (stereo unspecified) | -0.588%
COc1ccc(C)cc1NC(=O)CSc1nnc(CC(=O)Nc2ccccc2F)n1C | -3.35%
O=S(=O)(N1CCCCC1)N1CCNCC1 | 2.29%
COc1ccc(C)cc1N(CC(=O)NC(C)c1ccccc1)S(C)(=O)=O (stereo unspecified) | -1.79%
CC1CCN(C(=O)c2ccc(S(=O)(=O)Cc3cc(F)ccc3F)c([N+](=O)[O-])c2)CC1 | 1.51%
CC(=O)c1ccccc1OCc1ccc(C(=O)c2ccccc2)cc1 | -3.74%
N#CC1=C(N)N(c2ccc(F)cc2)C(=O)C1 | -4.08%
CN1CCC(=O)N([C@H](CO)Cc2ccccc2)CC1 | -1.16%
COC(=O)c1ccc(C)c(NC(=O)C2CC(=O)N(C3CCCC(C)C3C)C2)c1 (stereo unspecified) | -2.02%
CCCCN(CC)C(=O)CN(C)S(=O)(=O)c1cccc2nsnc12 | -2.83%
